# Sampled rows, rich in hits. Any-hit rate of the full collection: about 1.5%.
# SIRT5 block: blocks human SIRT5 desuccinylation of peptide; inhibition, % at 15 µM; Q9NXA8; Purified SirT5, succinyl-peptide AMC, trypsin-coupled fluorescence; 330,000 tested, 1.1% active; in the data active = inhibition above about 15%
# S100A4 MyoIIA: inhibitors of human S100A4 binding to myosin IIA peptide; P26447; S100A4/TAMRA-MyoIIA peptide fluorescence polarization; inhibition, % at 10.7 µM; 360,000 tested, 0.14% active; AID 652163;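 active = mean inhibition of at least 70% across replicates, with every replicate also reaching that level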
# Target sequence (P26447 whole entry, looked up): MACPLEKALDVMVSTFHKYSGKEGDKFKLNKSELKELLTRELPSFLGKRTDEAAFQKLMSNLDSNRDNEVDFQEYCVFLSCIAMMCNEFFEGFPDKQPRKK
#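 Material: S100A4 monomer (human). Medium: Calcium-containing HEPES buffer, pH 7.2. Probe or stimulus: labelled myosin peptide probe, 5 nM. Compound dosing: one concentration per compound. Timing: polarization read 5 min after assay mix addition, stable 5–60 min. Benchmarks: DMSO as neutral control, TFP as positive control.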
# ERp5 block: blocks human ERp5 reductase activity on insulin | AID 651711 | Q15084 | ERp5 insulin aggregation, absorbance 650 nm, 90 min | inhibition, % at 9.99 µM | 350,000 tested, 0.05% active;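 active = mean replicate inhibition above about 25%, with every replicate also reaching it, limit read from the data, passing the limit was not always enough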
# PDI turbidity: PDI (human) enzyme inhibition. PDI insulin aggregation turbidity, A650, 90 min. inhibition, % at 10 µM. 350,000 tested, 0.052% active. AID 588391;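 active = mean inhibition across replicates of 30% or more, whatever share of single replicates reach that level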
# Target sequence (P07237 whole entry, looked up): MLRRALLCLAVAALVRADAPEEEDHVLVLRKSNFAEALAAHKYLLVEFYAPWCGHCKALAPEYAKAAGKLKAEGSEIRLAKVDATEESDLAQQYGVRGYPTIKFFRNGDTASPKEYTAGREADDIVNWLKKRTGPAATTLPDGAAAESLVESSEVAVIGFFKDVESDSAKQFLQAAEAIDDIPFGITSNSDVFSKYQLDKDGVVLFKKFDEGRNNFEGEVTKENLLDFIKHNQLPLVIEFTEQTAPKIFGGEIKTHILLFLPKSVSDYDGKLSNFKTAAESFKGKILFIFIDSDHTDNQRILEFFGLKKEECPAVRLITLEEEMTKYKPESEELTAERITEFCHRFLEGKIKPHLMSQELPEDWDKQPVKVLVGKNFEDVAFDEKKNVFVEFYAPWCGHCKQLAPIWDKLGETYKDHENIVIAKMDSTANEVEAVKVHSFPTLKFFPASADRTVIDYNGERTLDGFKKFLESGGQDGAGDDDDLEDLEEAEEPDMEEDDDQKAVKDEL
# GSIS activator: primary screen for activators of insulin secretion dependent on glucose, INS-1E cells, GLuc reporter luminescence; INS-1E GLuc reporter insulin secretion, 2-3 h; AID 743287; 370,000 tested, 0.61% active; activation, % at 16.6 µM;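 active = lowest replicate activation of at least 40%, so every replicate reaches that level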;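 also: 0% = median of neutral control wells and 100% = median of IBMX positive control wells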
# Numbers without * were called inactive; x = no result given.
SMILES,SIRT5 block,S100A4 MyoIIA,ERp5 block,PDI turbidity,GSIS activator
COc1ccccc1C(=O)N=Nc1c(O)[nH]c2ccc([N+](=O)[O-])cc12,3,-18,3,-6,3
C[C@H](CO)N1C[C@H](C)[C@@H](CN(C)S(=O)(=O)c2cn(C)cn2)OCCCC[C@H](C)Oc2ccc(NC(=O)Nc3ccc4c(c3)OCO4)cc2C1=O,-6,-1,-3,x,8
Nc1ccc(N2CCOCC2)c2nonc12,-6,-5,22,66*,-2
N#Cc1ccc(OCC(=O)N2CCN(S(=O)(=O)c3ccc(Cl)s3)CC2)cc1,-3,-10,2,4,-10
COc1ccc(CCN2C(=O)CN(Cc3ccccc3)CC2=O)cc1OC,-2,6,0,16,x
COc1ccc(CCNC(=O)CNC(=O)c2ccc3c(c2)OCO3)cc1OC,2,1,7,3,36
C[C@@H]1CN([C@H](C)CO)C(=O)c2cccc(NC(=O)c3ccncc3)c2O[C@H]1CN(C)S(C)(=O)=O,36*,-2,-1,x,0
O=C(C[C@@H]1CC[C@H](NC(=O)C2CCC2)[C@@H](CO)O1)NCC1CC1,-1,-29,1,x,-5
C[C@H]1CN([C@@H](C)CO)C(=O)c2cc(C#Cc3ccccc3F)cnc2O[C@H]1CN(C)C(=O)C1CCCCC1,x,x,x,x,-7
COc1ccc(C#Cc2ccc3c(c2)[C@@H]2[C@@H](CCN2C(=O)C2CCC2)[C@H](CO)N3)cc1,17*,6,-1,x,1
COc1cccc(-c2cnc3c(c2)C(=O)N([C@@H](C)CO)C[C@@H](C)[C@@H](CN(C)C(C)=O)O3)c1,0,-1,1,x,8
CCCC(=O)Nc1ccc2c(c1)OC[C@H](C)N(CCC(F)(F)F)C[C@H](C)[C@@H](OC)CN(C)C2=O,0,131*,15,x,-16
O=S(=O)(O)c1cccc2c(N=Nc3ccc(O)c4ncccc34)cccc12,34*,6,2,13,x
CCCC(=O)Nc1ccc2c(c1)OC[C@@H](C)N(Cc1ccncc1)C[C@H](C)[C@H](OC)CN(C)C2=O,1,121*,-2,x,-19
COc1cc(CN2CCC(n3nccc3NC(=O)C3CCOC3)CC2)ccc1F (stereo not drawn),-1,11,1,-6,45*
C[C@H](O)C#Cc1cnc2c(c1)C(=O)N([C@H](C)CO)C[C@H](C)[C@@H](CN(C)CC1CCCCC1)O2,-5,-6,x,x,12
CC(C)n1cc(/C(N)=N/O)c(=O)n(Cc2ccccc2)c1=O,0,-2,-3,-3,61*
O=C(N/N=C/c1ccccc1)c1ccco1,2,-1,2,-2,3
CCOc1ccc(NC(=O)Nc2cc(OCC(F)(F)F)cc(OCC(F)(F)F)c2)cc1,-3,0,0,-5,-4
O=C(O)c1cc(N/N=C/c2ccc(N3CCOCC3)s2)ccc1Cl,36*,-7,6,-4,-1
O=C(C[C@H]1CC[C@@H](NC(=O)c2ccccc2)[C@@H](CO)O1)NCc1ccc(Oc2ccccc2)cc1,-3,2,4,x,6
O=S(=O)(c1ccc(F)cc1)N1CCCCN2[C@@H](CO)[C@H](c3ccc(C#CC4CCCC4)cc3)[C@@H]2C1,27*,0,0,x,x
Cc1ccc(S(=O)(=O)N2CCC(C(=O)Nc3ccc(S(=O)(=O)N4CCCC4)cc3)CC2)cc1,-3,13,-7,32*,-28
CCn1c(SCC(=O)OC)nc2sc3c(c2c1=O)CC(C)(C)OC3,-3,1,-6,-2,74*
CCOC(=O)C1=NN(C(=O)Nc2cccc(C(F)(F)F)c2)C2C(=O)N(c3cccc(C(F)(F)F)c3)C(=O)C12 (stereo not drawn),x,x,x,-18,100*
SMILES,SIRT5 block,S100A4 MyoIIA,ERp5 block,PDI turbidity,GSIS activator
O=C(COc1ccccc1)N/N=C/c1sc(=O)n(Cc2cccc(C(=O)O)c2)c1Cl,16*,-1,7,5,15
O=C(CN1CCOCC1)N[C@@H]1CC[C@H](CCNC(=O)Nc2cc(F)ccc2F)O[C@@H]1CO,16*,-14,1,x,3
CCc1nc(N)nc2c1C(=O)CC(C)(C)C2,-7,-3,3,-8,70*
CNc1nc(NCc2ccc(C)cc2C)c2sccc2n1,-2,-3,1,6,-20
CO[C@H]1CN(C)C(=O)c2cc(NC(=O)c3ccc(Oc4ccccc4)cc3)ccc2OC[C@@H](C)NC[C@@H]1C,-5,16,-7,x,9
C[C@H](CO)N1C[C@H](C)[C@@H](CN(C)S(=O)(=O)c2ccc(F)cc2)Oc2cc(C3=CCCCC3)ccc2S1(=O)=O,19*,8,0,x,-4
C[C@@H]1CN([C@@H](C)CO)S(=O)(=O)c2ccc(-c3ccc(C#N)cc3)cc2O[C@H]1CN(C)C,-4,-4,-10,x,19
CC=Cc1ccc2n(c1=O)C[C@@H]1[C@@H](CO)[C@H](C(=O)NCC)[C@H]2N1C(=O)c1ccc(F)cc1 (mixture of isomers),-14,-6,-5,x,8
C[C@H](CO)N1C[C@H](C)[C@@H](CN(C)Cc2ccc(Oc3ccccc3)cc2)Oc2c(NC(=O)CCCCCC(=O)Nc3ccccc3N)cccc2C1=O,22*,-6,10,x,-50
COc1ccc(C(=Cc2ccccc2)C(=O)O)cc1,3,5,6,18,x
C[C@H](CO)N1C[C@H](C)[C@H](CN(C)C)Oc2ccc(NC(=O)c3ccncc3)cc2C1=O,0,-8,4,x,4
Cc1ccc2c(c1)C=CC(C#N)N2C(=O)c1ccccc1 (stereo not drawn),-1,1,2,-6,50*
O=[N+]([O-])c1ccc(C2=Nc3cc(Cl)ccc3OC2)cc1,7,-3,-1,-4,11
O=C1CC(NS(=O)(=O)c2cccs2)CN1c1ccccc1 (stereo not drawn),-1,-5,-6,4,1
COCCn1c(=O)[nH]c2cc(C(=O)Nc3cc(OC)c(OC)c(OC)c3)ccc2c1=O,4,2,-4,0,47*
Cc1ccccc1CN(C)C[C@@H]1OCc2cn(nn2)CCCC(=O)N([C@H](C)CO)C[C@@H]1C,-5,3,1,x,3
COc1ccccc1-c1ccc2c(c1)O[C@@H](CN(C)S(=O)(=O)c1ccccc1)[C@H](C)CN([C@H](C)CO)S2(=O)=O,19*,-1,-5,x,-11
O=C(/C=C/c1ccco1)NC(=S)Nc1ccc(C(=O)O)cc1,22*,-7,-1,9,7

# Bioassay records from PubChem BioAssay.
